Reference: ChEMBL document CHEMBL2062455, “Daphmacromines A-J, alkaloids from Daphniphyllum macropodum” (J Nat Prod, 2012)
pIC50: −log10 of the molar value.

How the values were obtained:
[1] = tested on: SW480; assay: Cytotoxicity against human SW480 cells after 48 hrs by MTT assay; assay type: functional, cell-based; conditions: SW480, 48 h
Summary of the method: (§1)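 Cells kept in DMEM or RPMI-1640 with 10% FBS at 37 °C, 5% CO2. Initial density 5 × 10^3 to 1 × 10^4 cells/mL. Adherent cells attached 12 h before dosing; suspension cells seeded just before dosing. Compounds at 40 μM, triplicate, 48 h, cisplatin and paclitaxel as positive controls. MTT then 4 h at 37 °C, SDS lysis, OD 595 nm. IC50 by Reed–Muench method.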

[2] = tested on: A549; assay: Cytotoxicity against human A549 cells after 48 hrs by MTT assay; assay type: functional, cell-based; conditions: A549, 48 h; summary of the method: as §1
[3] = tested on: MCF7; assay: Cytotoxicity against human MCF7 cells after 48 hrs by MTT assay; assay type: functional, cell-based; conditions: MCF7, 48 h; summary of the method: as §1
[4] = tested on: SMMC-7721; assay: Cytotoxicity against human SMMC7721 cells after 48 hrs by MTT assay; assay type: functional, cell-based; conditions: SMMC-7721, 48 h; summary of the method: as §1
[5] = tested on: HL-60; assay: Cytotoxicity against human HL60 cells after 48 hrs by MTT assay; assay type: functional, cell-based; conditions: HL-60, 48 h; summary of the method: as §1
[6] = Toxicity in brine shrimp assessed as mortality at […] after 24 hrs by microscopic analysis; assay type: organism-based; conditions: artemia salina, in vivo; read-out: Activity
Summary of the method: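 Artemia salina eggs hatched in artificial seawater for 48 h at 28 °C to give nauplii. Compounds dissolved in DMSO, then diluted in artificial seawater to 100, 50 and 10 mg/L and tested in triplicate, with DMSO control wells. 15−25 nauplii per well, covered plate, 28 °C, 24 h. Nonmotile nauplii were scored as dead under the microscope.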

| Structure (SMILES) | pIC50 [1] | pIC50 [2] | pIC50 [3] | pIC50 [4] | pIC50 [5] | mortality at 24 h [6] [%] |
| --- | --- | --- | --- | --- | --- | --- |
| COC(=O)[C@@H]1C[C@@]23C(=O)N4C[C@@H](CCC5=C2[C@@H]1CC5)[C@]3(CO)/C=C\C(=O)[C@H](C)C4 | < 4.40 | < 4.40 | < 4.40 | < 4.40 | < 4.40 | 38.3 |
| CC[C@]1(OC)CCC2(CO1)[C@@H]1CCC3=C4[C@H](CC3=O)[C@H](C(=O)OC)C[C@@]42CN(C)C1 (stereo partly specified) [DAPHMACROMINE E] | < 4.40 | < 4.40 | < 4.40 | < 4.40 | < 4.40 | 70.9 |
| COC(=O)[C@@H]1C[C@@]23C4=C(CC[C@@H]5CN6C[C@@H](C)[C@@H](C[C@@H](OC(C)=O)[C@@]52COC(C)=O)[C@]63O)CC[C@@H]41 [YUZURIMINE] | < 4.40 | < 4.40 | < 4.40 | < 4.40 | < 4.40 | 70.8 |
| CCOC(=O)[C@@H]1C[C@@]23CN(C)C[C@@H](CCC4=C2[C@@H]1CC4=O)C31CC[C@](CC)(OC)OC1 (stereo partly specified) [DAPHMACROMINE A] | < 4.40 | < 4.40 | < 4.40 | < 4.40 | < 4.40 | 41 |
| COC(=O)[C@@H]1C[C@@]23C4=C(CC[C@@H]5CN6C[C@@H](C)[C@@H](C=C[C@@]52C=O)[C@]63O)CC[C@@H]41 [DAPHHIMALENINE B] | < 4.40 | < 4.40 | < 4.40 | < 4.40 | < 4.40 | 64.9 |
| COC(=O)[C@@H]1C[C@@]23CN(C)C[C@@H](CCC4=C2[C@H]1CC4=O)C31CC[C@@](O)(C(C)C)OC1 (stereo partly specified) [DAPHMACROMINE H] | < 4.40 | < 4.40 | < 4.40 | < 4.40 | < 4.40 | – |
| COC(=O)[C@@H]1C[C@@]23C4=C(CC[C@@H]5CN6C[C@H](C)[C@@](O)(C=C[C@@]52C=O)[C@]63O)CC[C@@H]41 [YUZURIMINE C] | < 4.40 | < 4.40 | < 4.40 | < 4.40 | < 4.40 | 80.6 |
| CCC1=CCC2(CO1)[C@@H]1CCC3=C4[C@H](CC3=O)[C@H](C(=O)OC)C[C@@]42CN(C)C1 (stereo partly specified) [DAPHMACROMINE I] | < 4.40 | < 4.40 | < 4.40 | < 4.40 | < 4.40 | 64.6 |
| COC(=O)[C@@H]1C[C@]23C4=NC[C@@H](C)[C@]45C[C@@H](OC(C)=O)[C@@]2(COC(C)=O)[C@H](CCC2=C3[C@@H]1CC2)[C@H]5O [DAPHTENIDINE C] | < 4.40 | < 4.40 | < 4.40 | < 4.40 | < 4.40 | 31.8 |
| CCO[C@@]1(CC)CCC2(CO1)[C@@H]1CCC3=C4[C@H](CC3=O)[C@H](C(=O)OC)C[C@@]42CN(C)C1 (stereo partly specified) [DAPHMACROMINE C] | < 4.40 | < 4.40 | < 4.40 | < 4.40 | < 4.40 | 50.9 |
| CCO[C@@]1(CC)CCC2(CO1)[C@@H]1CCC3=C4[C@@H](CC3=O)[C@H](C(=O)OC)C[C@@]42CN(C)C1 (stereo partly specified) [DAPHMACROMINE D] | < 4.40 | < 4.40 | < 4.40 | < 4.40 | < 4.40 | 53.8 |
| CC[C@]1(OC)CCC2(CO1)[C@@H]1CCC3=C4[C@@H](CC3=O)[C@H](C(=O)OC)C[C@@]42CN(C)C1 (stereo partly specified) [DAPHMACROMINE G] | < 4.40 | < 4.40 | < 4.40 | < 4.40 | < 4.40 | 67.7 |
| CCOC(=O)[C@@H]1C[C@@]23CN(C)C[C@@H](CCC4=C2[C@H]1CC4=O)C31CC[C@](CC)(OC)OC1 (stereo partly specified) [DAPHMACROMINE B] | < 4.40 | < 4.40 | < 4.40 | < 4.40 | < 4.40 | 49.9 |
| COC(=O)[C@@H]1C[C@@]23CN(C)C[C@@H](CCC4=C2[C@@H]1CC4=O)C31CC=C(C(C)C)OC1 (stereo partly specified) [DAPHMACROMINE J] | < 4.40 | < 4.40 | < 4.40 | < 4.40 | < 4.40 | 55.2 |
| CC[C@@]1(OC)CCC2(CO1)[C@@H]1CCC3=C4[C@H](CC3=O)[C@H](C(=O)OC)C[C@@]42CN(C)C1 (stereo partly specified) [DAPHMACROMINE F] | < 4.40 | < 4.40 | < 4.40 | < 4.40 | < 4.40 | 45 |
| COC(=O)[C@@H]1C[C@@]23C4=C(CC[C@@H]5CN6C[C@@H](C)[C@@H](C[C@@H](OC(C)=O)[C@@]52COC(C)=O)C63)CC[C@@H]41 [DEOXYYUZURIMINE] | < 4.40 | < 4.40 | < 4.40 | < 4.40 | < 4.40 | 81.8 |
| COC(=O)[C@@H]1C[C@@]23C4=C(CC[C@@H]5CN6C[C@@H](C)[C@@H](C[C@@H](O)[C@@]52CO)[C@]63O)CC[C@@H]41 [DAPHNEZOMINE K] | < 4.40 | < 4.40 | < 4.40 | < 4.40 | < 4.40 | 0 |
